Experimental data reported in ChEMBL document CHEMBL5303300, “EUbOPEN Chemogenomics Library - Multiplex” (2023).
Values joined by “and” are separate entries in the source; they are usually repeats but may differ in a detail not shown here. Equal values may be shown once.

Tests used:
Type in all cases: toxicity, cell-based
Fibroblast = assay: Multiplex assay against human fibroblast; conditions: number of replicates 2
Procedure, shortened: (§1)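 Cells were classed with CellPathfinder machine-learning gating, first as Hoechst high-intensity objects or normal cells, then (normal cells) as healthy, pyknosed or fragmented nuclei, and finally (pyknosed cells) as mitotic or apoptotic. Staining of live cells at seeding used Hoechst33342, BioTracker Green Microtubule Cytoskeleton Dye, MitoTracker Red and Annexin V Alexa Fluor 680, with imaging on a CQ1 microscope at 37°C and 5% CO2 after compound addition. Tubulin, mitochondrial-mass and membrane-permeability phenotypes are per cents of healthy-nucleus cells.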

HEK-293T = assay: Multiplex assay against HEK293T; conditions: human, number of replicates 2; procedure, shortened: as §1
U2OS = assay: Multiplex assay against U2OS; conditions: human, number of replicates 2; procedure, shortened: as §1
[1] = 12 h, 1 µM, compound concentration 1 uM
[2] = 12 h, 10 µM, compound concentration 10 uM
[3] = 24 h, 1 µM, compound concentration 1 uM
[4] = 24 h, 10 µM, compound concentration 10 uM
[5] = 48 h, 1 µM, compound concentration 1 uM
[6] = 48 h, 10 µM, compound concentration 10 uM

## Cn1cc(-c2ccc(N(C(=O)NCc3ccccc3)[C@H]3CC[C@H](Nc4ccc(C#N)cn4)CC3)cc2)ccc1=O
Fibroblast; [1]
  Population Apoptotic (%): 46%
  Population Fragmented Nuclei (%): 8% and 18%
  Population Healthy Nuclei (%): 72% and 60%
  Population Hoechst High Intensity Objects (%): 0%
  Population Membrane Permeable-Phenotype (%): 6%
  Population Mitochondria Different-Phenotype (%): 1% and 2%
  Population Mitotic Cells (%): 53%
  Population Normal (%): 100%
  Population Pyknosed Nuclei (%): 19% and 21%
  Population Tubulin-Different-Phenotype (%): 9% and 11%
  Total Cell Count: 155 and 181
Fibroblast; [2]
  Population Apoptotic (%): 39% and 40%
  Population Fragmented Nuclei (%): 8% and 9%
  Population Healthy Nuclei (%): 55% and 72%
  Population Hoechst High Intensity Objects (%): 0%
  Population Membrane Permeable-Phenotype (%): 16% and 14%
  Population Mitochondria Different-Phenotype (%): 3%
  Population Mitotic Cells (%): 60% and 59%
  Population Normal (%): 99%
  Population Pyknosed Nuclei (%): 36% and 18%
  Population Tubulin-Different-Phenotype (%): 75% and 55%
  Total Cell Count: 249 and 273
Fibroblast; [3]
  Population Apoptotic (%): 38% and 48%
  Population Fragmented Nuclei (%): 12% and 15%
  Population Healthy Nuclei (%): 73% and 64%
  Population Hoechst High Intensity Objects (%): 0%
  Population Membrane Permeable-Phenotype (%): 4% and 7%
  Population Mitochondria Different-Phenotype (%): 0% and 1%
  Population Mitotic Cells (%): 61% and 51%
  Population Normal (%): 99%
  Population Pyknosed Nuclei (%): 14% and 20%
  Population Tubulin-Different-Phenotype (%): 11%
  Total Cell Count: 149 and 180
Fibroblast; [4]
  Population Apoptotic (%): 54% and 81%
  Population Fragmented Nuclei (%): 10%
  Population Healthy Nuclei (%): 44% and 47%
  Population Hoechst High Intensity Objects (%): 0%
  Population Membrane Permeable-Phenotype (%): 18%
  Population Mitochondria Different-Phenotype (%): 7% and 5%
  Population Mitotic Cells (%): 45% and 18%
  Population Normal (%): 99%
  Population Pyknosed Nuclei (%): 44% and 42%
  Population Tubulin-Different-Phenotype (%): 79% and 63%
  Total Cell Count: 231 and 271
Fibroblast; [5]
  Population Apoptotic (%): 76% and 60%
  Population Fragmented Nuclei (%): 17% and 16%
  Population Healthy Nuclei (%): 68%
  Population Hoechst High Intensity Objects (%): 0%
  Population Membrane Permeable-Phenotype (%): 5% and 2%
  Population Mitochondria Different-Phenotype (%): 0%
  Population Mitotic Cells (%): 23% and 39%
  Population Normal (%): 100%
  Population Pyknosed Nuclei (%): 13% and 15%
  Population Tubulin-Different-Phenotype (%): 8% and 5%
  Total Cell Count: 154 and 186
Fibroblast; [6]
  Population Apoptotic (%): 71% and 83%
  Population Fragmented Nuclei (%): 8% and 15%
  Population Healthy Nuclei (%): 36% and 28%
  Population Hoechst High Intensity Objects (%): 0% and 1%
  Population Membrane Permeable-Phenotype (%): 26% and 22%
  Population Mitochondria Different-Phenotype (%): 8% and 2%
  Population Mitotic Cells (%): 28% and 16%
  Population Normal (%): 99% and 98%
  Population Pyknosed Nuclei (%): 54% and 56%
  Population Tubulin-Different-Phenotype (%): 78% and 65%
  Total Cell Count: 233 and 237
HEK-293T; [1]
  Population Apoptotic (%): 40% and 44%
  Population Fragmented Nuclei (%): 3% and 2%
  Population Healthy Nuclei (%): 83% and 84%
  Population Hoechst High Intensity Objects (%): 5%
  Population Membrane Permeable-Phenotype (%): 2% and 3%
  Population Mitochondria Different-Phenotype (%): 19% and 9%
  Population Mitotic Cells (%): 59% and 55%
  Population Normal (%): 94%
  Population Pyknosed Nuclei (%): 12%
  Population Tubulin-Different-Phenotype (%): 52% and 40%
  Total Cell Count: 571 and 680
HEK-293T; [2]
  Population Apoptotic (%): 52% and 47%
  Population Fragmented Nuclei (%): 12% and 6%
  Population Healthy Nuclei (%): 71% and 78%
  Population Hoechst High Intensity Objects (%): 8% and 10%
  Population Membrane Permeable-Phenotype (%): 8% and 3%
  Population Mitochondria Different-Phenotype (%): 54% and 57%
  Population Mitotic Cells (%): 47% and 52%
  Population Normal (%): 91% and 89%
  Population Pyknosed Nuclei (%): 16% and 15%
  Population Tubulin-Different-Phenotype (%): 92% and 93%
  Total Cell Count: 474 and 388
HEK-293T; [3]
  Population Apoptotic (%): 35% and 31%
  Population Fragmented Nuclei (%): 5% and 4%
  Population Healthy Nuclei (%): 86%
  Population Hoechst High Intensity Objects (%): 8% and 6%
  Population Membrane Permeable-Phenotype (%): 2% and 5%
  Population Mitochondria Different-Phenotype (%): 5% and 4%
  Population Mitotic Cells (%): 65% and 68%
  Population Normal (%): 91% and 93%
  Population Pyknosed Nuclei (%): 7% and 8%
  Population Tubulin-Different-Phenotype (%): 33% and 30%
  Total Cell Count: 908 and 972
HEK-293T; [4]
  Population Apoptotic (%): 55% and 37%
  Population Fragmented Nuclei (%): 4% and 9%
  Population Healthy Nuclei (%): 86% and 77%
  Population Hoechst High Intensity Objects (%): 12% and 11%
  Population Membrane Permeable-Phenotype (%): 3% and 7%
  Population Mitochondria Different-Phenotype (%): 42% and 52%
  Population Mitotic Cells (%): 44% and 62%
  Population Normal (%): 87% and 88%
  Population Pyknosed Nuclei (%): 9% and 12%
  Population Tubulin-Different-Phenotype (%): 91% and 90%
  Total Cell Count: 478 and 532
HEK-293T; [5]
  Population Apoptotic (%): 9% and 8%
  Population Fragmented Nuclei (%): 10% and 11%
  Population Healthy Nuclei (%): 85%
  Population Hoechst High Intensity Objects (%): 9%
  Population Membrane Permeable-Phenotype (%): 6%
  Population Mitochondria Different-Phenotype (%): 1% and 0%
  Population Mitotic Cells (%): 90% and 91%
  Population Normal (%): 90%
  Population Pyknosed Nuclei (%): 3%
  Population Tubulin-Different-Phenotype (%): 14% and 16%
  Total Cell Count: 2214 and 2329
HEK-293T; [6]
  Population Apoptotic (%): 43% and 56%
  Population Fragmented Nuclei (%): 7% and 3%
  Population Healthy Nuclei (%): 79% and 86%
  Population Hoechst High Intensity Objects (%): 10% and 13%
  Population Membrane Permeable-Phenotype (%): 5% and 2%
  Population Mitochondria Different-Phenotype (%): 39% and 30%
  Population Mitotic Cells (%): 56% and 43%
  Population Normal (%): 89% and 86%
  Population Pyknosed Nuclei (%): 12% and 9%
  Population Tubulin-Different-Phenotype (%): 74% and 66%
  Total Cell Count: 578 and 533
U2OS; [1]
  Population Apoptotic (%): 50% and 60%
  Population Healthy Nuclei (%): 48% and 86%
  Population Hoechst High Intensity Objects (%): 0%
  Population Membrane Permeable-Phenotype (%): 0% and 3%
  Population Mitochondria Different-Phenotype (%): 5% and 3%
  Population Mitotic Cells (%): 50% and 39%
  Population Normal (%): 100%
  Population Pyknosed Nuclei (%): 14% and 12%
  Population Tubulin-Different-Phenotype (%): 55% and 75%
U2OS; [2]
  Population Apoptotic (%): 93% and 59%
  Population Fragmented Nuclei (%): 16% and 12%
  Population Healthy Nuclei (%): 41% and 57%
  Population Hoechst High Intensity Objects (%): 0%
  Population Membrane Permeable-Phenotype (%): 20% and 21%
  Population Mitochondria Different-Phenotype (%): 33% and 16%
  Population Normal (%): 100% and 99%
  Population Pyknosed Nuclei (%): 41% and 30%
  Population Tubulin-Different-Phenotype (%): 40% and 48%
U2OS; [3]
  Population Apoptotic (%): 66% and 60%
  Population Healthy Nuclei (%): 40% and 87%
  Population Hoechst High Intensity Objects (%): 0%
  Population Membrane Permeable-Phenotype (%): 0% and 3%
  Population Mitochondria Different-Phenotype (%): 0% and 1%
  Population Mitotic Cells (%): 33% and 40%
  Population Normal (%): 100% and 99%
  Population Pyknosed Nuclei (%): 19% and 9%
  Population Tubulin-Different-Phenotype (%): 63% and 79%
U2OS; [4]
  Population Apoptotic (%): 90% and 75%
  Population Fragmented Nuclei (%): 8% and 11%
  Population Healthy Nuclei (%): 31%
  Population Hoechst High Intensity Objects (%): 0%
  Population Membrane Permeable-Phenotype (%): 36% and 21%
  Population Mitochondria Different-Phenotype (%): 27% and 46%
  Population Mitotic Cells (%): 9% and 24%
  Population Normal (%): 100% and 99%
  Population Pyknosed Nuclei (%): 60% and 56%
  Population Tubulin-Different-Phenotype (%): 36% and 69%
U2OS; [5]
  Population Apoptotic (%): 85% and 68%
  Population Healthy Nuclei (%): 65% and 88%
  Population Hoechst High Intensity Objects (%): 0%
  Population Membrane Permeable-Phenotype (%): 2% and 1%
  Population Mitochondria Different-Phenotype (%): 0%
  Population Mitotic Cells (%): 14% and 31%
  Population Normal (%): 100%
  Population Pyknosed Nuclei (%): 11% and 8%
  Population Tubulin-Different-Phenotype (%): 70% and 85%
U2OS; [6]
  Population Apoptotic (%): 78% and 88%
  Population Fragmented Nuclei (%): 30% and 10%
  Population Healthy Nuclei (%): 23% and 24%
  Population Hoechst High Intensity Objects (%): 0% and 2%
  Population Membrane Permeable-Phenotype (%): 40% and 37%
  Population Mitochondria Different-Phenotype (%): 40% and 37%
  Population Mitotic Cells (%): 21% and 11%
  Population Normal (%): 100% and 97%
  Population Pyknosed Nuclei (%): 45% and 65%
  Population Tubulin-Different-Phenotype (%): 40% and 52%
